According to ChEMBL document CHEMBL4145692, “Discovery of a Locally and Orally Active CXCL12 Neutraligand (LIT-927) with Anti-inflammatory Effect in a Murine Model of Allergic Airway Hypereosinophilia” (J Med Chem, 2018):
Converted amounts (≈) assume the structure as drawn. The source made the active and inactive calls. No cut-off for these calls is given here.

Legend:
[1] = Kinetic solubility in pH 7.4 HEPES-BSA buffer at 5 uM incubated for 24 hrs at 20 degC by HPLC method; format: physicochemical; details: read-out: Kinetic_solubility
Summary of the method: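 Compound added from 10 mM DMSO stock to 5 μM in pH 7.4 HEPES-BSA buffer (1 g/L BSA), shaken 24 h at 20 °C. After centrifugation, supernatant concentration measured by HPLC against 5 and 10 μM standards.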

[2] = biological target: T1, Stromal cell-derived factor 1 (Homo sapiens, UniProt P48061); assay: Binding affinity to Texas Red-labelled CXCL12 (unknown origin) assessed as inhibition of CXCL12-Texas Red binding to EGFP-labeled human CXCR4 expressed in HEK293 cell membranes at 5 uM pre-incubated for 1 hr by FRET-based binding assay
T1 sequence (P48061 whole entry): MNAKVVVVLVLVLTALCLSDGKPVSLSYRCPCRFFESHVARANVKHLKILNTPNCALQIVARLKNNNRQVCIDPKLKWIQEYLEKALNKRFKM
Summary of the method: (§1)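 HEK-293 cells stably expressing human EGFP-CXCR4, 10⁶ cells/ml in HEPES buffer pH 7.4 with 0.1% BSA, 21 °C. CXCL12-Texas Red (100 nM) was preincubated 1 h at room temperature with compound or DMSO, then added at t=150 s. FRET read as loss of EGFP emission at 510 nm (excitation 470 nm) up to equilibrium. Ki from dose-response curves.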

[3] = biological target: T1, Stromal cell-derived factor 1; assay: Binding affinity to Texas Red-labelled CXCL12 (unknown origin) assessed as inhibition of CXCL12-Texas Red binding to EGFP-labeled human CXCR4 expressed in HEK293 cell membranes at 30 uM pre-incubated for 1 hr by FRET-based binding assay; summary of the method: as §1
Mus musculus [4] = assay: Anti-inflammatory activity in Balb/c mouse model of hypereosinophilia assessed as inhibition of eosinophil infiltration at 2.5 umol/kg, ip dosed 2 hrs before allergen challenge; format: functional
Summary of the method: (§2)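 Balb/c mice sensitized with OVA/alum i.p. and challenged intranasally with OVA on 3 consecutive days. Compounds given i.p. 2 h before each challenge: neutraligands 350 μmol/kg in PBS/CMC 1%, AMD3100 12.6 μmol/kg, dexamethasone 2.5 μmol/kg. BAL 24 h after the last challenge; absolute eosinophil counts; mean ± SEM, n=6/group.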

Mus musculus [5] = assay: Toxicity in Balb/c mouse model of hypereosinophilia assessed as reduction in body weight at 2.5 umol/kg, ip dosed daily 2 hrs before allergen challenge for 3 days and measured 24 hrs after last dose; format: organism-based; parameters: scale not given: the % may be the effect or the level left; details: in vivo
Summary of the method: (§3)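 Same OVA model with i.p. dosing 2 h before each of the three challenges: neutraligands 350 μmol/kg in PBS/CMC 1%, AMD3100 12.6 μmol/kg, dexamethasone 2.5 μmol/kg. Body and spleen weight loss recorded 24 h after three daily administrations; n=6/group.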

Mus musculus [6] = assay: Toxicity in Balb/c mouse model of hypereosinophilia assessed as reduction in spleen weight at 2.5 umol/kg, ip dosed daily 2 hrs before allergen challenge for 3 days and measured 24 hrs after last dose; format: organism-based; parameters: scale not given: the % may be the effect or the level left; details: in vivo; summary of the method: as §3
[7] = Solubility in PBS buffer; format: physicochemical
Summary of the method: (§4)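 Powder dissolved to saturation in pH 7.4 PBS (100 mM sodium phosphate, 150 mM NaCl), or in PBS with 10% Cdx, and shaken 24 h. After centrifugation, supernatant quantified by HPLC against a per-compound calibration line prepared from the DMSO stock.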

[8] = biological target: T1, Stromal cell-derived factor 1; assay: Binding affinity to Texas Red-labelled CXCL12 (unknown origin) assessed as inhibition of CXCL12-Texas Red binding to EGFP-labeled human CXCR4 expressed in HEK293 cell membranes pre-incubated for 1 hr by FRET-based binding assay; details: hek293; summary of the method: as §1
[9] = Thermodynamic solubility in pH 7.4 PBS buffer incubated for 24 hrs at 22 degC by HPLC method; format: physicochemical; details: read-out: Therm_solubility; summary of the method: as §4
[10] = Thermodynamic solubility in pH 7.4 PBS/Cdx buffer incubated for 24 hrs at 22 degC by HPLC method; format: physicochemical; details: read-out: Therm_solubility; summary of the method: as §4
[11] = Chemical stability in pH 7.4 PBS buffer assessed as parent compound remaining at 10 uM incubated for 24 hrs by RP-HPLC method; format: physicochemical; details: read-out: Stability
Summary of the method: (§5)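 Compound diluted from DMSO stock to 10 μM final (1% DMSO) in PBS pH 7.4, or in PBS with 10% w/w (2-hydroxypropyl)-β-cyclodextrin. Sampled at t0, 2, 4, 6 and 24 h and injected directly onto RP-HPLC. Percent remaining relative to t0 from peak area.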

[12] = Chemical stability in pH 7.4 PBS/Cdx buffer assessed as parent compound remaining at 10 uM incubated for 24 hrs by RP-HPLC method; format: physicochemical; details: read-out: Stability; summary of the method: as §5
Mus musculus [13] = assay: Inhibition of eosinophil infiltration in Balb/c mouse model of 8 day model of allergic eosinophilic airway inflammation at 300 nmol/kg dosed intranasally 2 hrs before ovalbumin challenge by hemocytometry; format: functional; details: inhaled or nasal
Summary of the method: (§6)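 OVA/alum-sensitized Balb/c mice challenged intranasally with OVA on days 5–7. Compounds at 300 nmol/kg in 10% PBS/Cdx given intranasally 2 h before each challenge. BAL 24 h after the last challenge; eosinophils, neutrophils and lymphocytes counted by hemocytometer and differential cytospin; n=6/group.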

Mus musculus [14] = assay: Inhibition of macrophages infiltration in Balb/c mouse model of 8 day model of allergic eosinophilic airway inflammation at 300 nmol/kg dosed intranasally 2 hrs before ovalbumin challenge by hemocytometry; format: functional, organism-based
Mus musculus [15] = assay: Inhibition of lymphocytes infiltration in Balb/c mouse model of 8 day model of allergic eosinophilic airway inflammation at 300 nmol/kg dosed intranasally 2 hrs before ovalbumin challenge by hemocytometry; format: functional, organism-based; summary of the method: as §6
Mus musculus [16] = assay: Inhibition of eosinophil infiltration in Balb/c mouse model of 8 day model of allergic eosinophilic airway inflammation dosed intranasally 2 hrs before ovalbumin challenge by hemocytometry; format: functional, organism-based
Summary of the method: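 Same intranasal OVA model with dose-response treatment in PBS/Cdx 10% given 2 h before each challenge. Percent inhibition of BAL eosinophil recruitment; mean ± SEM, n=6/group.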

Mus musculus [17] = assay: Anti-inflammatory activity in Balb/c mouse model of hypereosinophilia assessed as inhibition of eosinophil infiltration at 350 umol/kg, ip dosed 2 hrs before allergen challenge; format: functional; summary of the method: as §2
Mus musculus [18] = assay: Toxicity in Balb/c mouse model of hypereosinophilia assessed as reduction in body weight at 12.6 umol/kg, ip dosed daily 2 hrs before allergen challenge for 3 days and measured 24 hrs after last dose; format: organism-based; details: in vivo; summary of the method: as §3
Mus musculus [19] = assay: Toxicity in Balb/c mouse model of hypereosinophilia assessed as reduction in spleen weight at 12.6 umol/kg, ip dosed daily 2 hrs before allergen challenge for 3 days and measured 24 hrs after last dose; format: organism-based; details: in vivo; summary of the method: as §3
Mus musculus [20] = assay: Toxicity in Balb/c mouse model of hypereosinophilia assessed as reduction in body weight at 350 umol/kg, ip dosed daily 2 hrs before allergen challenge for 3 days and measured 24 hrs after last dose; format: organism-based; parameters: scale not given: the % may be the effect or the level left; details: in vivo; summary of the method: as §3
Mus musculus [21] = assay: Toxicity in Balb/c mouse model of hypereosinophilia assessed as reduction in spleen weight at 350 umol/kg, ip dosed daily 2 hrs before allergen challenge for 3 days and measured 24 hrs after last dose; format: organism-based; parameters: scale not given: the % may be the effect or the level left; details: in vivo; summary of the method: as §3
Mus musculus [22] = assay: Toxicity in Balb/c mouse model of hypereosinophilia assessed as reduction in body weight at 350 umol/kg, ip dosed daily 2 hrs before allergen challenge for 10 days and measured 24 hrs after last dose; format: organism-based; details: in vivo
Summary of the method: (§7)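 Mice given 10 daily administrations at 350 μmol/kg. Monitored for weight loss and for signs of toxicity, including prostration and bristly hair.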

Mus musculus [23] = assay: Toxicity in Balb/c mouse model of hypereosinophilia assessed as toxic signs at 350 umol/kg, ip dosed daily 2 hrs before allergen challenge for 10 days and measured 24 hrs after last dose; format: organism-based; details: in vivo; summary of the method: as §7
Mus musculus [24] = assay: Toxicity in Balb/c mouse model of hypereosinophilia assessed as prostration at 350 umol/kg, ip dosed daily 2 hrs before allergen challenge for 10 days and measured 24 hrs after last dose; format: organism-based; details: in vivo; summary of the method: as §7
Mus musculus [25] = assay: Toxicity in Balb/c mouse model of hypereosinophilia assessed as induction of bristly hair at 350 umol/kg, ip dosed daily 2 hrs before allergen challenge for 10 days and measured 24 hrs after last dose; format: organism-based; details: in vivo; summary of the method: as §7
Mus musculus [26] = assay: Toxicity in Balb/c mouse model of hypereosinophilia assessed as induction of liver lesions at 350 umol/kg, ip dosed daily 2 hrs before allergen challenge for […] and measured 24 hrs after last dose by Gomori's trichrome staining based histological analysis; format: organism-based; details: in vivo
Mus musculus [27] = assay: Toxicity in Balb/c mouse model of hypereosinophilia assessed as induction of spleen lesions at 350 umol/kg, ip dosed daily 2 hrs before allergen challenge for […] and measured 24 hrs after last dose by Gomori's trichrome staining based histological analysis; format: organism-based; details: in vivo
Mus musculus [28] = assay: Toxicity in Balb/c mouse model of hypereosinophilia assessed as induction of heart lesions at 350 umol/kg, ip dosed daily 2 hrs before allergen challenge for […] and measured 24 hrs after last dose by Gomori's trichrome staining based histological analysis; format: organism-based; details: in vivo
Mus musculus [29] = assay: Toxicity in Balb/c mouse model of hypereosinophilia assessed as induction of kidney lesions at 350 umol/kg, ip dosed daily 2 hrs before allergen challenge for […] and measured 24 hrs after last dose by Gomori's trichrome staining based histological analysis; format: organism-based; details: in vivo
[30] = biological target: T1, Stromal cell-derived factor 1; assay: Binding affinity to Texas Red-labelled CXCL12 (unknown origin) assessed as inhibition of CXCL12-Texas Red binding to EGFP-labeled human CXCR4 expressed in HEK293 cell membranes at 1 uM pre-incubated for 1 hr by FRET-based binding assay; summary of the method: as §1
[31] = biological target: T1, Stromal cell-derived factor 1; assay: Binding affinity to Texas Red-labelled CXCL12 (unknown origin) assessed as inhibition of CXCL12-Texas Red binding to EGFP-labeled human CXCR4 expressed in HEK293 cell membranes at 0.3 uM pre-incubated for 1 hr by FRET-based binding assay; summary of the method: as §1
[32] = biological target: T1, Stromal cell-derived factor 1; assay: Binding affinity to CXCL12 (unknown origin) assessed as changes in tryptophan fluorescence intensity
Summary of the method: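 Intrinsic Trp fluorescence of CXCL12 (2 μM in Hepes buffer), excitation 285 nm, emission 340 nm, titrated with increasing compound. Kd obtained by fitting a 1:1 binding quadratic model with chemokine fixed at 2 μM. Mean ± SD of three independent experiments.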

[33] = biological target: T1, Stromal cell-derived factor 1; assay: Binding affinity to Texas Red-labelled CXCL12 (unknown origin) assessed as inhibition of CXCL12-Texas Red binding to EGFP-labeled human CXCR4 expressed in HEK293 cell membranes at 300 uM pre-incubated for 1 hr by FRET-based binding assay; summary of the method: as §1

## CCOc1cc(/C=C/C(=O)c2ccc(Cl)cc2)ccc1O
[1]
  solubility kinetic at 24 h, 5 µM: 4.72 µM (≈ 1.43 µg/mL)
[2]
  inhibition: 52%

## COc1cc(/C=C/C(=O)c2ccc(S(=O)(=O)O)cc2)ccc1O
[3]
  inhibition: 6%
[1]
  solubility kinetic at 24 h, 5 µM: > 5 µM

## C[C@@H]1C[C@H]2[C@@H]3CCC4=CC(=O)C=C[C@]4(C)[C@@]3(F)[C@@H](O)C[C@]2(C)[C@@]1(O)C(=O)CO [DEXAMETHASONE]
Mus musculus [4]
  inhibition in vivo at 2.5 µmol/kg: 59%
Mus musculus [5]
  Activity: 10.1%
Mus musculus [6]
  Activity: 43%

## COc1cc(/C=C/C(=O)c2ccc(Cl)cc2)ccc1O
[7]
  solubility: 9 µM (≈ 2.6 µg/mL)
[8]
  Ki: 53 nM
[1]
  solubility kinetic at 24 h, 5 µM: > 5 µM
[9]
  solubility thermodynamic at 24 h: 9 µM (≈ 2.6 µg/mL)
[10]
  solubility thermodynamic at 24 h: > 300 µM
[11]
  remaining at 24 h, 10 µM: 100%
[12]
  remaining at 24 h, 10 µM: 100%
Mus musculus [13]
  inhibition in vivo at 0.3 µmol/kg: 47%
Mus musculus [14]
  inhibition: inactive
Mus musculus [15]
  inhibition: inactive
Mus musculus [16]
  IC50: > 500 nmol/kg
Mus musculus [17]
  inhibition in vivo at 350 µmol/kg: 54%
Mus musculus [18]
  Activity: Non-Toxic
Mus musculus [19]
  Activity: Non-Toxic
Mus musculus [20]
  Activity: 0%
Mus musculus [21]
  Activity: 0%
Mus musculus [22]
  Activity: Non-Toxic
Mus musculus [23]
  Activity: Non-Toxic
Mus musculus [24]
  Activity: Non-Toxic
Mus musculus [25]
  Activity: Non-Toxic
Mus musculus [26]
  Activity: Non-Toxic
Mus musculus [27]
  Activity: Non-Toxic
Mus musculus [28]
  Activity: Non-Toxic
Mus musculus [29]
  Activity: Non-Toxic

## O=C(/C=C/c1ccccc1)c1ccc(Cl)cc1
[1]
  solubility kinetic at 24 h, 5 µM: 1.17 µM (≈ 0.284 µg/mL)
[30]
  inhibition: 18%

## COc1cc(-c2cc(-c3ccc(Cl)cc3)nc(-c3ccccc3)n2)ccc1O
[1]
  solubility kinetic at 24 h, 5 µM: 0.53 µM (≈ 0.206 µg/mL)
[31]
  inhibition: 20%

## O=c1nc(-c2ccc(Cl)cc2)cc(-c2ccc(O)cc2)[nH]1
Mus musculus [15]
  inhibition: inactive
[32]
  Activity: inactive
[33]
  inhibition: < 5%
